Measurements from ChEMBL document CHEMBL1139634, “Synthesis of substituted indole derivatives as a new class of antimalarial agents” (2005).
In brackets after ≈: the same amount, converted by molar mass.

Tested on: Plasmodium falciparum
Assay: In vitro minimum inhibitory concentration against Plasmodium falciparum NF54 over 40 hours
Type: functional
In short: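 Micro assay in 96-well format: compounds at 0.25–50 µg/mL, duplicate wells, incubated with parasitized cells at 37 °C in candle jar, 36–40 h. Giemsa-stained smears scored microscopically for ring-to-schizont maturation. MIC is the concentration fully blocking schizont maturation. Pyrimethamine reference.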

SMILES	MIC [µg/mL]
Clc1ccc(-c2cc(-c3c[nH]c4ccccc34)nc(N3CCCC3)n2)cc1	10 (≈ 26.7 µM)
COc1ccc(-c2cc(-c3c[nH]c4ccccc34)nc(N3CCN(C)CC3)n2)cc1OC	1 (≈ 2.33 µM)
CN1CCN(c2nc(-c3ccc(Cl)cc3)cc(-c3c[nH]c4ccccc34)n2)CC1	1 (≈ 2.48 µM)
Clc1ccc(-c2cc(-c3c[nH]c4ccccc34)nc(N3CCCCC3)n2)cc1	10 (≈ 25.7 µM)
Clc1ccc(-c2cc(-c3c[nH]c4ccccc34)nc(N3CCOCC3)n2)cc1	50 (≈ 128 µM)
Cc1ccc(-c2cc(-c3c[nH]c4ccccc34)nc(N3CCCCC3)n2)cc1	10 (≈ 27.1 µM)
COc1ccc(-c2cc(-c3c[nH]c4ccccc34)nc(N3CCCCC3)n2)cc1	10 (≈ 26 µM)
CN1CCN(c2nc(-c3ccccc3)cc(-c3c[nH]c4ccccc34)n2)CC1	1 (≈ 2.71 µM)
COc1ccc(-c2cc(-c3c[nH]c4ccccc34)nc(N3CCN(C)CC3)n2)cc1	1 (≈ 2.5 µM)
COc1ccc(OC)c(-c2cc(-c3c[nH]c4ccccc34)nc(N3CCOCC3)n2)c1	50 (≈ 120 µM)
Cc1ccc(-c2cc(-c3c[nH]c4ccccc34)nc(N3CCN(C)CC3)n2)cc1	1 (≈ 2.61 µM)
COc1ccc(-c2cc(-c3c[nH]c4ccccc34)nc(N3CCOCC3)n2)cc1	50 (≈ 129 µM)
Cc1ccc(-c2cc(-c3c[nH]c4ccccc34)nc(N3CCOCC3)n2)cc1	50 (≈ 135 µM)
c1ccc(-c2cc(-c3c[nH]c4ccccc34)nc(N3CCOCC3)n2)cc1	50 (≈ 140 µM)
COc1ccc(-c2cc(-c3c[nH]c4ccccc34)nc(N3CCCC3)n2)cc1	10 (≈ 27 µM)
c1ccc(-c2cc(-c3c[nH]c4ccccc34)nc(N3CCCCC3)n2)cc1	10 (≈ 28.2 µM)
COc1ccc(OC)c(-c2cc(-c3c[nH]c4ccccc34)nc(N3CCCCC3)n2)c1	10 (≈ 24.1 µM)
COc1ccc(-c2cc(-c3c[nH]c4ccccc34)nc(N3CCCC3)n2)cc1OC	10 (≈ 25 µM)
Cc1ccc(-c2cc(-c3c[nH]c4ccccc34)nc(N3CCCC3)n2)cc1	10 (≈ 28.2 µM)
COc1ccc(-c2cc(-c3c[nH]c4ccccc34)nc(N3CCOCC3)n2)cc1OC	50 (≈ 120 µM)
COc1ccc(OC)c(-c2cc(-c3c[nH]c4ccccc34)nc(N3CCCC3)n2)c1	10 (≈ 25 µM)
c1ccc(-c2cc(-c3c[nH]c4ccccc34)nc(N3CCCC3)n2)cc1	10 (≈ 29.4 µM)
COc1ccc(-c2cc(-c3c[nH]c4ccccc34)nc(N3CCCCC3)n2)cc1OC	10 (≈ 24.1 µM)
COc1ccc(OC)c(-c2cc(-c3c[nH]c4ccccc34)nc(N3CCN(C)CC3)n2)c1	1 (≈ 2.33 µM)
CCc1nc(N)nc(N)c1-c1ccc(Cl)cc1 [PYRIMETHAMINE]	10 (≈ 40.2 µM)
